This note sets out measurements from ChEMBL document CHEMBL5678813, “Optimization of a novel series of N-phenylindoline-5-sulfonamide-based acyl CoA:monoacylglycerol acyltransferase-2 inhibitors: Mitigation of CYP3A4 time-dependent inhibition and phototoxic liabilities” (Bioorg Med Chem, 2015).

Structures are written as SMILES.

A short description of data set [1]: Volume of distribution at steady state in mouse at 0.1 mg/kg, iv administered as cassette dose by LC/MS/MS analysis. Type of data set: ADME, organism-based. The following applies: in vivo, read-out: Vdss. In outline:
(§1)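 Non-fasted mice dosed by cassette, iv 0.1 mg/kg or po 1 mg/kg suspended in 0.5% methylcellulose aqueous solution; plasma obtained from blood by centrifugation, deproteinized with acetonitrile, and compound concentrations measured by LC/MS/MS.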

Data set [2] can be described thus: Oral bioavailability in mouse at 1 mg/kg administered as cassette dose by LC/MS/MS analysis. Type of data set: ADME, organism-based. The conditions noted are these: in vivo. The essentials:
as §1

Data set [3] concerns the target T1, Sterol O-acyltransferase 1 (Homo sapiens, UniProt P35610).
T1 sequence (P35610 whole entry): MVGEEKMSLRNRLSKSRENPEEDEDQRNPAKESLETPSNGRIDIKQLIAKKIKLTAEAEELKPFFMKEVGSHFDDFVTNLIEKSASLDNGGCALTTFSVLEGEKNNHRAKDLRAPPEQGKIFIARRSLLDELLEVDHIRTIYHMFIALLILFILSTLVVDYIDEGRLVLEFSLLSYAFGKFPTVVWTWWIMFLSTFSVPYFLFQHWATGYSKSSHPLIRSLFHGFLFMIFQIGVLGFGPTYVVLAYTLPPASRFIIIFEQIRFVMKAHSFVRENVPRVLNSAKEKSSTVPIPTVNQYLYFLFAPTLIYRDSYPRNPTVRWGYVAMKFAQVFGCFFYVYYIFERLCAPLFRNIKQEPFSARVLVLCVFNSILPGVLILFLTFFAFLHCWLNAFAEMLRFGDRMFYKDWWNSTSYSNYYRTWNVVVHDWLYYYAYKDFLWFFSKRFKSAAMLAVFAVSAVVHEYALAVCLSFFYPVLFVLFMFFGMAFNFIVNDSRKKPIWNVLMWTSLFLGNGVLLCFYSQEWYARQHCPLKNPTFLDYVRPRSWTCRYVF
Kind of data set: Inhibition of N-terminal FLAG-tagged full-length human ACAT1 expressed in recombinant baculovirus infected Sf21 cells using [1-14C]-oleoyl-CoA and cholesterol as substrate incubated for 40 mins by TLC analysis. In outline:
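Sf-21 insect cell membranes from baculovirus infection, prepared in pH 7.4 phosphate/sucrose/KCl buffer. Enzyme at 30 µg/mL reacted with 5 µM [1-14C]-oleoyl-CoA and 100 µM cholesterol for 40 min at 32 °C. Lipids extracted by modified Bligh & Dyer, separated on silica TLC (hexane/ethyl ether/acetic acid), and radioactivity imaged.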

A further data set addresses T2, CYP2C8 (Homo sapiens, UniProt P10632).
T2 sequence (P10632 whole entry): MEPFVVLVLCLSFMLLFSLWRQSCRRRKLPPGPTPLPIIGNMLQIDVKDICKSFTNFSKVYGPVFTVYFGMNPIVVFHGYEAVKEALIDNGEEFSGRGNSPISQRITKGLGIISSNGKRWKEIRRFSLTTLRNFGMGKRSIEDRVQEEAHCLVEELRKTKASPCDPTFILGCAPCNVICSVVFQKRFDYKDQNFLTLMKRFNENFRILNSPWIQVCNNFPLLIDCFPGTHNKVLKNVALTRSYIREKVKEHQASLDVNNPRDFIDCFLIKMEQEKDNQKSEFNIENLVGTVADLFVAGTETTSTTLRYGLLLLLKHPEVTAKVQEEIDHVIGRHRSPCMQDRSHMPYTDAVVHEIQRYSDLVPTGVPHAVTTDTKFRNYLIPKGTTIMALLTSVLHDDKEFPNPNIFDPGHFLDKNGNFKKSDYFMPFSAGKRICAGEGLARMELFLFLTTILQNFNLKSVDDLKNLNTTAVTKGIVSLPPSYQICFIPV
In words: Reversible inhibition of CYP2C8 in human liver microsomes using paclitaxel as substrate at 10 uM incubated for 10 mins by LC/MS/MS analysis relative to control. Type of data set: ADME, Microsome. The conditions noted are these: probe paclitaxel. In outline:
(§2)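 Human liver microsomes at 0.1 mg/mL incubated 10 min at 37 °C with isoform-specific substrate and 10 µM test compound. Pairs: 1A2 tacrine/1-hydroxytacrine; 2C8 paclitaxel/6α-hydroxypaclitaxel; 2C9 tolbutamide/4-hydroxytolbutamide; 2D6 dextromethorphan/dextrorphan; 3A4 midazolam/1'-hydroxymidazolam. Stopped with acetonitrile/water; metabolite measured by LC/MS/MS.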
In general terms: Liver microsomes are vesicles of endoplasmic reticulum, rich in cytochrome P450 enzymes.

For the next data set, the target named is CYP2C9 (Homo sapiens, UniProt P11712). In words: Reversible inhibition of CYP2C9 in human liver microsomes using tolbutamide as substrate at 10 uM incubated for 10 mins by LC/MS/MS analysis relative to control. Type of data set: ADME, Microsome. The following applies: probe tolbutamide. In outline:
as §2

For a further data set, the target named is CYP2D6 (Homo sapiens, UniProt P10635). Kind of data set: Reversible inhibition of CYP2D6 in human liver microsomes using dextromethorphan as substrate at 10 uM incubated for 10 mins by LC/MS/MS analysis relative to control. Type of data set: ADME, Microsome. The conditions noted are these: probe dextromethorphan. In outline:
as §2

The nature of data set [4]: In vivo inhibition of MGAT2 in olive oil-induced C57BL/6J mouse model of hypertriglyceridemia assessed as reduction in plasma chylomicron triglyceride level at 3 mg/kg, po preadministered with compound for 6 hrs followed by Pluronic F127 addition for 30 mins and further treated with olive oil for 4 hrs by automatic analyzer relative to control. Type of data set: functional. The following applies: time 10.5 hrs. The essentials:
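Male C57BL/6J mice (20–25 g) fasted overnight and dosed orally at 0.3, 1 or 3 mg/kg. Olive oil (8 mL/kg po) or water given 6 h later, with Pluronic F127 500 mg/kg i.p. 30 min before oil. Tail-vein plasma taken at 0, 2 and 4 h and TG measured by automatic analyzer. CM/TG = oil-group TG minus water-group TG; AUC over 4 h; n = 5, mean ± SD; Williams' test vs vehicle.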

Sequence of CYP2D6 (P10635 whole entry): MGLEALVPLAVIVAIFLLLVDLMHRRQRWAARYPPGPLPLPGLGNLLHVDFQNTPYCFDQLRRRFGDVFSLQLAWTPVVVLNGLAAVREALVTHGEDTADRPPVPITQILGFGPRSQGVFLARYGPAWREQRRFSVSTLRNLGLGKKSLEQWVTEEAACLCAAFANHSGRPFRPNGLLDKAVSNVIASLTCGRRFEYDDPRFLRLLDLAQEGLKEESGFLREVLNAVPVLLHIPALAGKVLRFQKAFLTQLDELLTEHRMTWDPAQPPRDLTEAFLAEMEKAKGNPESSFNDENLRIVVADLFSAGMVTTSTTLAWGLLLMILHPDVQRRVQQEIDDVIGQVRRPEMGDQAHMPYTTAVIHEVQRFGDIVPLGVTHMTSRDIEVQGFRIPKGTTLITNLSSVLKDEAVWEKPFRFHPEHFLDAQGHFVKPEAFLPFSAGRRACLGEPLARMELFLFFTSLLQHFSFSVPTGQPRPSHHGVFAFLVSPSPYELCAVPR
Sequence of CYP2C9 (P11712 whole entry): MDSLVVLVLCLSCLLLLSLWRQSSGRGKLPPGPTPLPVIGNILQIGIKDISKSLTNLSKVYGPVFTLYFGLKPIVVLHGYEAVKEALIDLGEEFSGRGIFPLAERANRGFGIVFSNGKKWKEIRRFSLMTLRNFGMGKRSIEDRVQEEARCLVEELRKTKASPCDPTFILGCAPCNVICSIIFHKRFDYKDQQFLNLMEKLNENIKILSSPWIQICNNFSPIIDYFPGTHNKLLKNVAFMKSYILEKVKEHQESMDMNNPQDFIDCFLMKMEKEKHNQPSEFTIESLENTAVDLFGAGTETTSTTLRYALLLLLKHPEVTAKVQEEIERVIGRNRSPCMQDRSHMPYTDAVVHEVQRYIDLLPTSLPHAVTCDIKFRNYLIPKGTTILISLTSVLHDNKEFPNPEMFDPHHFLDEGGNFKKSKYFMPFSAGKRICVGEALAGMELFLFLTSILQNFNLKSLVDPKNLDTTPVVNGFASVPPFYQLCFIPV

For orientation: bioavailability means dose-corrected exposure relative to a reference, in per cent. A lower bioavailability goes with poor availability. Usually IC50 stands for the concentration that inhibits the measured activity by half. For orientation: inhibition means the share of the control response that was lost under treatment. The low end stands for a response near the control, the high end for a response far below the control. The term inhibition in vivo denotes the relative decrease from the control value, in per cent. With `Cn1nc(C(F)(F)F)cc1-c1cnc(N2CCc3cc(S(=O)(=O)Nc4c(F)cc(Cl)cc4F)cc(N4CCCC4=O)c32)nc1` [TP-020], the Vd in data set [1] came to 0.539 L/kg. The molecule also yielded a bioavailability in data set [2] of 50%. For the same molecule, in data set [3], the IC50 was over 10 µM. For the same molecule, the inhibition at 10 min, 10 µM at CYP2C8 was 32%; against CYP2C9, 17%; on CYP2D6 it was under 10%. Further, in data set [4], the inhibition in vivo at 3 mg/kg is 100%.
